Values joined by “and” are separate entries in the source; they are usually repeats but may differ in a detail not shown here. Equal values may be shown once.
Legend:
mouse = experiment: concentration in blood after dosing; negative times count back from the end of exposure; details: dosed: tert-amyl methyl ether, inhalation, duration: 6 hr, male, CD-1 (Charles River)
Outline: (§1)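 Sampling and analytical methods are those of each source and frequently went unreported. The concentration-versus-time and amount-versus-time points were compiled from published in vivo toxicokinetic studies and two structured collections. Most were digitised from plot screenshots with WebPlotDigitizer, with others copied from tables, in the reported units.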

human = experiment: amount in urine after dosing (umol); details: dosed: tert-amyl methyl ether
Outline: as §1

CCC(C)(C)O [tertiary amyl alcohol]
mouse
Details	concentration in blood
0.1295 h, 2500 ppm	209000 ng/mL
0.1808 h, 500 ppm	29600 ng/mL
0.1823 h, 500 ppm	32600 ng/mL
0.1835 h, 500 ppm	34900 ng/mL
0.1993 h, 2500 ppm	170000 ng/mL
0.2 h, 2500 ppm	165000 ng/mL
0.2011 h, 2500 ppm	158000 ng/mL
0.5116 h, 500 ppm	16700 ng/mL
0.5437 h, 500 ppm	19500 ng/mL
0.545 h, 500 ppm	22000 ng/mL
0.5455 h, 500 ppm	23100 ng/mL
0.5766 h, 2500 ppm	194000 ng/mL
0.5768 h, 2500 ppm	193000 ng/mL
0.5776 h, 2500 ppm	187000 ng/mL
0.59 h, 2500 ppm	109000 ng/mL
1.057 h, 500 ppm	3620 ng/mL
1.059 h, 500 ppm	7190 ng/mL
1.061 h, 500 ppm	12200 ng/mL
1.062 h, 500 ppm	12600 ng/mL
1.12 h, 2500 ppm	175000 ng/mL
1.123 h, 2500 ppm	155000 ng/mL and 153000 ng/mL and 151000 ng/mL
1.914 h, 500 ppm	752 ng/mL
1.945 h, 500 ppm	139 ng/mL
2.052 h, 2500 ppm	105000 ng/mL
2.058 h, 2500 ppm	66500 ng/mL and 65300 ng/mL
2.059 h, 2500 ppm	57700 ng/mL
4.101 h, 2500 ppm	3630 ng/mL and 1940 ng/mL
9.951 h, 500 ppm	73.9 ng/mL
10.17 h, 2500 ppm	1840 ng/mL
17.96 h, 500 ppm	8.51 ng/mL
18.11 h, 2500 ppm	2120 ng/mL
126 s, 500 ppm	44300 ng/mL
133 s, 2500 ppm	192000 ng/mL
137 s, 2500 ppm	184000 ng/mL
138 s, 2500 ppm	183000 ng/mL
151 s, 500 ppm	57900 ng/mL
343 s, 500 ppm	42500 ng/mL

mouse, during exposure
Details	concentration in blood
-6 h, 100 ppm	3.59 ng/mL
-5.999 h, 500 ppm	1220 ng/mL
-5.907 h, 500 ppm	2450 ng/mL
-5.876 h, 500 ppm	2750 ng/mL
-5.873 h, 2500 ppm	2950 ng/mL
-5.818 h, 100 ppm	247 ng/mL and 289 ng/mL
-5.817 h, 100 ppm	326 ng/mL and 401 ng/mL
-5.814 h, 500 ppm	4080 ng/mL
-5.771 h, 100 ppm	487 ng/mL
-5.747 h, 2500 ppm	7170 ng/mL
-5.725 h, 100 ppm	600 ng/mL
-5.72 h, 500 ppm	7750 ng/mL
-5.659 h, 100 ppm	386 ng/mL and 450 ng/mL
-5.567 h, 500 ppm	6220 ng/mL
-5.507 h, 500 ppm	5100 ng/mL
-5.476 h, 100 ppm	694 ng/mL
-5.474 h, 500 ppm	9590 ng/mL
-5.464 h, 2500 ppm	25700 ng/mL
-5.433 h, 2500 ppm	29900 ng/mL
-5.244 h, 2500 ppm	40100 ng/mL
-5.135 h, 500 ppm	11400 ng/mL and 11600 ng/mL
-5.134 h, 500 ppm	13700 ng/mL and 14100 ng/mL
-4.958 h, 100 ppm	720 ng/mL
-4.937 h, 100 ppm	510 ng/mL
-4.936 h, 100 ppm	630 ng/mL
-4.934 h, 100 ppm	828 ng/mL
-4.899 h, 2500 ppm	67100 ng/mL
-4.898 h, 2500 ppm	64100 ng/mL and 61600 ng/mL
-4.897 h, 2500 ppm	57400 ng/mL
-4.057 h, 500 ppm	20900 ng/mL
-4.055 h, 500 ppm	23900 ng/mL
-4.054 h, 500 ppm	26200 ng/mL and 27300 ng/mL
-4 s, 500 ppm	33800 ng/mL
-3.898 h, 100 ppm	686 ng/mL
-3.897 h, 100 ppm	870 ng/mL
-3.895 h, 100 ppm	1130 ng/mL
-3.874 h, 100 ppm	926 ng/mL
-3.797 h, 2500 ppm	131000 ng/mL
-3.796 h, 2500 ppm	123000 ng/mL and 121000 ng/mL
-3.791 h, 2500 ppm	94900 ng/mL
-2.118 h, 500 ppm	33200 ng/mL
-2.087 h, 500 ppm	34400 ng/mL and 34600 ng/mL
-2.086 h, 500 ppm	36700 ng/mL
-1.99 h, 2500 ppm	155000 ng/mL
-1.979 h, 100 ppm	1160 ng/mL
-1.978 h, 100 ppm	1210 ng/mL
-1.96 h, 2500 ppm	162000 ng/mL
-1.957 h, 2500 ppm	146000 ng/mL
-1.953 h, 100 ppm	1570 ng/mL

CC(O)C(C)(C)O (stereo unspecified) [2-methyl-2,3-butanediol]
human, inhalation, duration: 4 hr
Details	amount in urine
0.2902 h, 38.4 ppm	3.72
6.051 h, 3.8 ppm	2.15
6.373 h, 38.4 ppm	16.5
12.12 h, 3.8 ppm	3.45
12.25 h, 38.4 ppm	30.5
18.08 h, 3.8 ppm	2.56
18.3 h, 38.4 ppm	29.8
24.08 h, 3.8 ppm	3.27
24.35 h, 38.4 ppm	31.2
30.04 h, 3.8 ppm	2.77
30.25 h, 38.4 ppm	25.2
36.13 h, 3.8 ppm	2.42
36.31 h, 38.4 ppm	28.1
42.02 h, 3.8 ppm	1.67
42.34 h, 38.4 ppm	17
47.89 h, 3.8 ppm	2.12
48.2 h, 38.4 ppm	23.9
54.05 h, 3.8 ppm	1.93
54.23 h, 38.4 ppm	14.1
59.94 h, 3.8 ppm	1.6
60.36 h, 38.4 ppm	18.1
66.02 h, 3.8 ppm	1.63
66.19 h, 38.4 ppm	12.1
71.9 h, 3.8 ppm	1.44
72.24 h, 38.4 ppm	11.2
225 s, 3.8 ppm	0.476

human, oral
Details	amount in urine
0.2379 h, 5 mg	0.118
6.002 h, 15 mg	1.07
6.23 h, 5 mg	0.379
11.79 h, 15 mg	1.97
12.07 h, 5 mg	0.593
17.9 h, 15 mg	2.14
18.15 h, 5 mg	0.435
24 h, 15 mg	2.43
24.24 h, 5 mg	0.394
29.83 h, 15 mg	2.27
30.07 h, 5 mg	0.532
35.87 h, 15 mg	2.31
36.08 h, 5 mg	0.4
41.73 h, 15 mg	1.29
42.17 h, 5 mg	0.374
47.83 h, 15 mg	1.66
48.27 h, 5 mg	0.367
53.95 h, 15 mg	1.48
54.08 h, 5 mg	0.38
59.71 h, 15 mg	1.02
60.18 h, 5 mg	0.324
65.84 h, 15 mg	0.758
66.2 h, 5 mg	0.264
71.94 h, 15 mg	1.05
72 h, 5 mg	0.243
77.76 h, 15 mg	1.07
78.1 h, 5 mg	0.243
83.97 h, 15 mg	0.611
84.2 h, 5 mg	0.244
89.71 h, 15 mg	0.61
90 h, 5 mg	0.214
95.84 h, 15 mg	0.463
96.03 h, 5 mg	0.188
235 s, 15 mg	0.223

— EPA's CvTdb concentration-time database
